How the values were obtained:
[1] = Antiviral activity against Human rhinovirus 71 infected in human HeLa cells assessed as inhibition of virus-induced cytopathic effect by MTT assay; format: functional, cell-based, Human rhinovirus A71; conditions: Rhinovirus A
Summary of the method: (§1)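 Confluent HeLa monolayers, in duplicate, got samples (20 mg/mL DMSO stock) diluted in MEM/2% FBS, then virus at 200 CCID50 per well, and were incubated under CO2. Protection was read by MTT and by microscopic inspection. EC50 was the concentration protecting 50% of cells from virus-induced cytotoxicity.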

[2] = Cytotoxicity against human HeLa cells by MTT assay; format: cell-based
Summary of the method: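 Mock-infected confluent HeLa cells were treated in duplicate with samples (20 mg/mL DMSO stock) diluted in MEM/2% FBS and incubated under CO2. Viability was read by MTT plus microscopy. CC50 was the concentration that cut mock-infected control absorbance by 50%.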

Coxsackievirus B3 = assay: Antiviral activity against Human coxsackievirus B3 infected in human HeLa cells assessed as inhibition of virus-induced cytopathic effect by MTT assay; format: functional, organism-based; conditions: Enterovirus B; summary of the method: as §1
[3] = Antiviral activity against Human rhinovirus 17 infected in human HeLa cells assessed as inhibition of virus-induced cytopathic effect by MTT assay; format: functional, cell-based, Human rhinovirus B17; conditions: Rhinovirus B; summary of the method: as §1
rhinovirus B14 = assay: Antiviral activity against Human rhinovirus 14 infected in human HeLa cells assessed as inhibition of virus-induced cytopathic effect by MTT assay; format: functional, organism-based; conditions: Rhinovirus B; summary of the method: as §1
Coxsackievirus B1 = assay: Antiviral activity against Human coxsackievirus B1 infected in human HeLa cells assessed as inhibition of virus-induced cytopathic effect by MTT assay; format: functional, organism-based; conditions: Enterovirus B; summary of the method: as §1
Poliovirus 3 = assay: Antiviral activity against Human poliovirus 3 infected in human HeLa cells assessed as inhibition of virus-induced cytopathic effect by MTT assay; format: functional, organism-based; conditions: Enterovirus C
Summary of the method: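 Confluent HeLa cells in 96-well plates, in duplicate; samples (20 mg/mL DMSO stock) diluted in MEM/2% FBS, then virus added at 200 CCID50 per well; incubated in CO2 incubator. Protection of cells from virus cytopathic effect read by MTT absorbance and microscopy; EC50 = concentration protecting 50% of cells. Cytotoxicity on mock-infected cells, CC50 = 50% absorbance reduction.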

C[S+]([O-])C[C@H]1O[C@@H](n2cnc3c(N)ncnc32)[C@H](O)[C@@H]1OC(=O)c1c[nH]c2cc(Br)c(O)cc12 (some centres undefined)
> 100 µg/mL: EC50 [1] | CC50 [2] | EC50 (Coxsackievirus B3) | EC50 [3] | EC50 (rhinovirus B14) | EC50 (Coxsackievirus B1) | EC50 (Poliovirus 3)

C[S+]([O-])C[C@H]1O[C@@H](n2cnc3c(N)ncnc32)[C@H](OC(=O)c2c[nH]c3cc(Br)c(O)cc23)[C@@H]1O (mixture of isomers)
> 100 µg/mL: EC50 [1] | CC50 [2] | EC50 (Coxsackievirus B3) | EC50 [3] | EC50 (rhinovirus B14) | EC50 (Coxsackievirus B1) | EC50 (Poliovirus 3)

From ChEMBL document CHEMBL2406960, “Epimeric methylsulfinyladenosine derivatives from the marine ascidian Herdmania momus” (Bioorg Med Chem Lett, 2013)
